Compounds with a hit are over-represented: about 2.5% of the library has one in this group of screens.
PglD inh: blocks C. jejuni PglD acetyltransferase activity | purified PglD enzyme, DTNB colorimetric CoA detection | AID 602405 | actives 0.098% (n = 360,000) | inhibition, % at 12.5 µM; in the data active = inhibition above about 16%, passing the limit was not always enough; inconclusive = no clear call, values can overlap the other calls
E-selectin induc: E-selectin induction on HUVECs; P16581; HUVEC E-selectin immunofluorescence imaging; normalized: neutral wells 0, TNF-alpha wells 100; activation, % at 7.58 µM; actives 0.37% (n = 260,000); AID 686992;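 active = mean E-selectin-positive cell signal at least 10% of the positive control, reached in at least 60% of replicates, without over 20% cell loss; inconclusive = no rule given, readout overlaps actives, possibly toxicity-flagged; inactive = the rest, including those meeting only one limit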
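assay system = HUVEC, human umbilical vein endothelial cells | input = 3,000 HUVEC seeded per well | medium = EGM-2 growth medium on 0.1% gelatin-coated wells | dosing = one compound dose added by pin transfer | signal = immunofluorescence imaging | read-out basis = % PE-positive cells | control set = TNF-alpha, DMSO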
ERAP1 HTS inh: ERAP1 (human) enzyme inhibition; Q9NZ08; recombinant ERAP1, Leu-AMC fluorescence, 60 min; inhibition, % at 10.7 µM; actives 0.15% (n = 340,000);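 active = mean replicate inhibition of at least 30%, or all replicates individually reaching that 30% level; inactive = mean below 30% and not every replicate reaching it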
Target sequence (Q9NZ08 whole entry, looked up): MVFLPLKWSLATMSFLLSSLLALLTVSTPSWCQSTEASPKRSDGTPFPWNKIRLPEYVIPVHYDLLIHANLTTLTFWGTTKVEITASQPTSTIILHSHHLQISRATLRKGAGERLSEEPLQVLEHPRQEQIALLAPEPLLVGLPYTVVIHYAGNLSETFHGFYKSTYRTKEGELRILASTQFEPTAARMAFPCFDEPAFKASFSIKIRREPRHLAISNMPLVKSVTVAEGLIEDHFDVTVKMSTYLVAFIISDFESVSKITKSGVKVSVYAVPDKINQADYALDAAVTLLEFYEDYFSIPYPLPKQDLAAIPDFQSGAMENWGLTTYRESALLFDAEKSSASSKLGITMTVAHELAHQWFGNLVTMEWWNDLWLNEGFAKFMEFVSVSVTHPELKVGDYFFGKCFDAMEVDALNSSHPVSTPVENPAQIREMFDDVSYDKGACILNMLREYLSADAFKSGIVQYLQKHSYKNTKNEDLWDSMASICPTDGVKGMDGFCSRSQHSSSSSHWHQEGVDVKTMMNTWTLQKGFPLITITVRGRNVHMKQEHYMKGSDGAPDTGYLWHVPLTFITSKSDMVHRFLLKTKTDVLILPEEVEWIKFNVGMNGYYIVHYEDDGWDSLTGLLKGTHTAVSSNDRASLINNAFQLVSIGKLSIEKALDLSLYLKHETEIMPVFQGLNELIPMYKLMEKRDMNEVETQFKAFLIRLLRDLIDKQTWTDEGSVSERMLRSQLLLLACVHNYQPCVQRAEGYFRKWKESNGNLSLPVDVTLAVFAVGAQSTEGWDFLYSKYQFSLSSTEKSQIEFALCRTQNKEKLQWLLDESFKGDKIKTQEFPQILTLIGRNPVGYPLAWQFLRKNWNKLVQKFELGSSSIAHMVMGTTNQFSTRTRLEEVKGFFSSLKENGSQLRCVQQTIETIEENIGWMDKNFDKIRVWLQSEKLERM
DENV2 CPE rescue: DENV2-induced cell death inhibition; CPE inhibition, % at 9.99 µM; actives 1.7% (n = 350,000); DENV2-infected cells, cytopathic effect rescue, plate reader; in the data active = CPE inhibition above about 20%, passing the limit was not always enough; inconclusive = no clear call, values can overlap the other calls; tested in BHK-21 cells
SIRT5 inh: blocks human SIRT5 desuccinylation of peptide; inhibition, % at 15 µM; actives 1.1% (n = 330,000); Purified SirT5, succinyl-peptide AMC, trypsin-coupled fluorescence; Q9NXA8; in the data active = inhibition above about 15%; inconclusive = no clear call, values can overlap the other calls
Each line names hits and unclear results; the compound was inactive in the other large screens.

C[C@@H]1CN([C@@H](C)CO)C(=O)Cc2cc(NC(=O)NC3CCCCC3)ccc2O[C@H]1CN(C)C(=O)Nc1ccc2c(c1)OCO2	E-selectin induc 27.8
Cc1ccc(N2NC(=O)/C(=C/c3ccc(-c4ccc(Cl)c(C(=O)O)c4)o3)C2=O)cc1	none
COc1ccc(CN2C(=O)CCC2(C)c2nnnn2-c2c(C)cccc2C)cc1 (stereo not drawn)	none (no result: PglD inh, SIRT5 inh)
CC(C)CC#Cc1ccc2c(c1)O[C@H](CN(C)C(=O)C1CCCCC1)[C@H](C)CN([C@@H](C)CO)S2(=O)=O	SIRT5 inh 22
Cc1cc(OCc2cc(C(=O)N3CCCCCC3)no2)cc(C)c1Cl	none
Fc1ccccc1Cc1noc(CN2CCCC(CN3CCOCC3)C2)n1 (stereo not drawn)	SIRT5 inh 22
COC(=O)CCc1c[nH]c2ccc([N+](=O)[O-])cc12	none
Clc1ccc(C2=NCCn3nc4ccccc4c32)cc1	DENV2 CPE rescue inconclusive
C[C@@H]1CN([C@H](C)CO)C(=O)Cc2cc(NS(=O)(=O)c3ccccc3)ccc2O[C@@H]1CN(C)C	none
CN1C(=O)c2cc(NC(=O)C3CCCC3)ccc2OC[C@H]2O[C@@H](CC(=O)NCC3CC3)CC[C@@H]21	DENV2 CPE rescue 32
Nc1nnc(SCc2nnc(-c3ccccc3)o2)s1	E-selectin induc 523.3 (no result: PglD inh)
CC(C)[C@H](NC(=O)c1ccccc1Cl)C(=O)OCC(=O)Nc1ccc(S(=O)(=O)N2CCOCC2)cc1	none (no result: SIRT5 inh)
C[C@H](CO)N1C[C@H](C)[C@@H](CN(C)C(=O)C2CCOCC2)Oc2ncc(C3=CCCCC3)cc2C1=O	DENV2 CPE rescue 45.3
Clc1nc(Cl)c2ncn(-c3ccccc3)c2n1	none (no result: SIRT5 inh)
Oc1ccc(/C=N/n2c3ccccc3c3ccccc32)cc1	none (no result: E-selectin induc, ERAP1 HTS inh, DENV2 CPE rescue, SIRT5 inh)
O=C(c1ccccc1)N1CCN(C(=O)c2ccccc2)CC1	none (no result: E-selectin induc, ERAP1 HTS inh, DENV2 CPE rescue, SIRT5 inh)
CCOC(=O)c1c(NC(=O)c2ccncc2)sc(C)c1C	none (no result: PglD inh, E-selectin induc)
C[C@@H]1CN([C@@H](C)CO)C(=O)c2cc(C3=CCCC3)cnc2O[C@H]1CN(C)C(=O)NC1CCCC1	DENV2 CPE rescue 31.3 (no result: E-selectin induc)
Nc1nnc(SCC(=O)Nc2nnc(-c3ccccc3)o2)s1	none
Cc1cc(Cl)nc(Cl)c1C(=O)N1CCOCC1	SIRT5 inh 22
COc1cccc(CNC(=O)CSc2cc(=O)n(C)c3ccccc23)c1	none (no result: PglD inh, E-selectin induc)
O=C(C1CCOCC1)N1CC2(C1)[C@H](c1ccccc1)[C@@H](CO)N2CCC(F)(F)F	none (no result: PglD inh)
Cc1ccc2ccccc2c1C(O)c1ncc(-c2cccc(C(F)(F)F)c2)[nH]1 (stereo not drawn)	none
COC(=O)c1c(C)[nH]c(C(=O)CN2C(=O)C3CC=CCC3C2=O)c1C (stereo not drawn)	none (no result: E-selectin induc)
CC(=O)Nc1ccc(C(=O)CCl)cc1	DENV2 CPE rescue 27 (no result: E-selectin induc, SIRT5 inh)
NC(=O)C1CCN(c2nc(-c3ccccc3F)cs2)CC1	none (no result: SIRT5 inh)
COc1cc(C#Cc2c(C=O)n(C)c3ccccc23)cc(OC)c1	SIRT5 inh 32
CC(OC(=O)c1ccccc1O)C(=O)Nc1ccc(Cl)cn1 (stereo not drawn)	none (no result: PglD inh)
Cc1nc2cc(NC(=O)C3COc4ccccc4O3)ccc2s1 (stereo not drawn)	ERAP1 HTS inh 90
CO/N=C/CC(=O)c1ccc(-c2ccccc2)cc1	SIRT5 inh 29 (no result: PglD inh, E-selectin induc)
CCc1ccccc1C1C(=O)c2ccccc2C1=O	none (no result: E-selectin induc, ERAP1 HTS inh)
CCOc1cccc(C=NNc2ccc(S(=O)(=O)Nc3ccccc3C(=O)O)cc2[N+](=O)[O-])c1O	none
C#CCNC(=O)C[C@@H]1C[C@@]2(C(=O)OC)CCCCC=C2N(Cc2cccc3ccccc23)C1=O	DENV2 CPE rescue 90 (no result: PglD inh)
C[C@H](CO)N1C[C@H](C)[C@H](CN(C)S(=O)(=O)c2ccc(F)cc2)OCCCC[C@H](C)Oc2ccc(NC(=O)c3ccccc3)cc2C1=O	DENV2 CPE rescue 28
C=CCNC(=O)[C@H]1[C@@H]2C(=O)O[C@@H](c3ccccc3)[C@@H](c3ccccc3)N2[C@@H](c2ccccc2OCCO)[C@]12C(=O)Nc1ccc(C#CCC(C(=O)OC)C(=O)OC)cc12	none (no result: E-selectin induc)
COc1ccc(CN(C)C[C@@H]2OCCCC[C@@H](C)Oc3ccc(NC(=O)CCC(F)(F)F)cc3C(=O)N([C@H](C)CO)C[C@H]2C)cc1	DENV2 CPE rescue 30.1
C[C@@H]1CCCCO[C@H](CN(C)C(=O)C2CCCCC2)[C@@H](C)CN([C@@H](C)CO)C(=O)c2cc(NS(=O)(=O)c3ccc(F)cc3)ccc2O1	SIRT5 inh 16.9
Cc1cccc(C)c1NC(=O)CSc1nnc(NC(=O)c2ccccc2C(=O)O)s1	ERAP1 HTS inh 45
CC1(C)Oc2ccc3ccc(=O)oc3c2CC1O (stereo not drawn)	none (no result: E-selectin induc)
Cc1cccc(N(CC(=O)Nc2ccccc2F)S(C)(=O)=O)c1	none (no result: ERAP1 HTS inh, DENV2 CPE rescue, SIRT5 inh)
Cc1c(C(=O)OC(C)C)sc(N)c1C(=O)OC(C)C	DENV2 CPE rescue 47.5 (no result: PglD inh, E-selectin induc)
C[C@H](CO)N1C[C@H](C)[C@H](CN(C)C(=O)CCCN(C)C)OCCCC[C@H](C)Oc2ccc(NS(=O)(=O)c3cccs3)cc2C1=O	DENV2 CPE rescue 55.0
COc1ccc(NC(=O)N(C)C[C@@H]2Oc3c(NC(=O)c4ccncc4)cccc3C(=O)N([C@H](C)CO)C[C@H]2C)cc1	none
Cc1cc2nc(-c3cccc(Cl)c3)c(CC3CCCCC3)n2c(C)c1Br	DENV2 CPE rescue 98 (no result: PglD inh, ERAP1 HTS inh)
COC(=O)[C@@]12CCCCN1[C@H](c1ccc(SC3CCCCC3)cc1)[C@H]1C(=O)N(C)C(=O)[C@H]12	none
COc1ccc2c3c(n(C)c2c1)[C@H](CO)N(C(=O)NC(C)C)CC31CCN(CC2CCCC2)CC1	DENV2 CPE rescue 39.5 (no result: PglD inh)
O=C(NC[C@@H]1CC[C@@H]2[C@@H](CN2Cc2ccc(Oc3ccccc3)cc2)O1)C1CCOCC1	none (no result: PglD inh, E-selectin induc)
COc1ccc(N2CCN(S(=O)(=O)CCNS(=O)(=O)c3ccccc3)CC2)cc1	none
Cn1nc(C(F)(F)F)c(-c2ccc(Br)cc2)c1NC(=O)CSCC(=O)O	DENV2 CPE rescue 58.1 (no result: PglD inh)
COc1ccc(C2/C=C\CN(C(=O)c3ccccc3)CC(=O)N2Cc2cccc(F)c2)cc1 (stereo not drawn)	none
O=C(Cc1ccc(Cl)c(Cl)c1)Nc1ccccc1N1CCOCC1	none (no result: ERAP1 HTS inh)
Cc1cccc(C(=O)OCC(=O)NC(=O)c2ccccc2)c1O	SIRT5 inh 16 (no result: PglD inh)

Bioassay records (PubChem)
